Published values gathered from unrelated publications.
Each line is one published result; the experiments were not run side by side.
Target: Serine/threonine-protein kinase OSR1 (OXSR1, Homo sapiens, UniProt O95747)

| SMILES | observed | action | technique | cells | concentration | quantity | value |
| --- | --- | --- | --- | --- | --- | --- | --- |
| Cc1ccc(Nc2nccc(N(C)c3ccc4c(C)n(C)nc4c3)n2)cc1S(N)(=O)=O | enzyme activity | inhibitor | – | – | 0.5 µM | remaining activity | 103% |
| O=C1NC(c2ccccn2)Sc2ccccc21 (centres unmarked) | cell-free assay | – | competition with immobilised ligand | – | 1 µM | remaining binding | 100% |
| Cn1c2c(c3ccc(Cl)c(Cl)c31)C(C#N)C1(CCN(C(=O)OC(C)(C)C)CC1)NC2=O (racemic) | thermal stability | – | DSF | – | 10 µM | ΔTm | -0.1 °C |
| CO[C@@H](C)c1c(Nc2ccc([C@@H](N(C)C(=O)C3CCS(=O)(=O)CC3)C(F)(F)F)cc2)cnc2cc(Cl)nn12 | cell-free assay | – | competition with immobilised ligand | – | 1 µM | remaining binding | 100% |
| COc1cccc2c(NCc3ccccc3)nc(-n3c(N)nc4ccccc43)nc12 | target engagement in cells | inhibitor | chemoproteomics | – | 20 mM | inhibition | -6.6% |
| CCN1CCN(Cc2ccc(NC(=O)c3ccc(C)c(Oc4ccnc5[nH]ccc45)c3)cc2C(F)(F)F)CC1 | target engagement in cells | inhibitor | chemoproteomics | Huh-7 | 10 µM | inhibition | -24.5% |
| O=C(NS(=O)(=O)c1ccc(NCC2CCOCC2)c([N+](=O)[O-])c1)c1ccc(N2CCN(Cc3ccc(C(F)(F)F)cc3-c3ccc(Cl)cc3)CC2)cc1Oc1cnc2[nH]ccc2c1 | cell-free assay | – | competition with immobilised ligand | – | 1 µM | remaining binding | 83% |
| CCN1CCC2(CC1)NC(=O)c1c(c3ccc(Cl)c(Cl)c3n1C)C2C#N (racemic) | thermal stability | – | DSF | – | 10 µM | ΔTm | 0 °C |
| c1ccc(CNc2nc(N3CCOc4ccccc43)nc3c2CCCC3)cc1 | target engagement in cells | inhibitor | chemoproteomics | – | 20 mM | inhibition | -9% |
| COCCOc1nc(-c2ccc(Cl)nc2)nc2c1CN(C(=O)c1ncn3ccccc13)CC2 | cell-free assay | – | competition with immobilised ligand | – | 0.1 µM | remaining binding | 100% |
| O=C(Nc1cnn(-c2csc(C(=O)NC3COC3)c2)c1)Nc1c(F)cccc1Cl | enzyme activity | inhibitor | – | – | 5 µM | remaining activity | 96.5% |
| COc1ccc2c(O[C@@H]3C[C@H]4C(=O)N[C@]5(C(=O)O)CC5/C=C\CCCCC[C@H](NC(=O)OC5CCCC5)C(=O)N4C3)cc(-c3csc(NC(=O)C(C)C)n3)nc2c1C (some centres unmarked) | cell-free assay | – | competition with immobilised ligand | – | 1 µM | remaining binding | 82% |
| Cn1c2c(Cl)c(Cl)ccc2c2cc(N)[nH]c(=O)c21 | thermal stability | – | DSF | – | 10 µM | ΔTm | -0.2 °C |
| COc1cc(Nc2cnc(C#N)c(O[C@H](C)CN(C)C)n2)ncc1-c1cnn(C)c1 | enzyme activity | inhibitor | radiometric | – | 10 µM | remaining activity | 106% |
| Cc1ccc(C(=O)Nc2ccc(CN3CCN(C)CC3)c(C(F)(F)F)c2)cc1C#Cc1cnc2cccnn12 | enzyme activity | inhibitor | – | – | 23.5 nM | remaining activity | 96% |
| O=C1NC(=O)c2cc(Nc3ccc(F)cc3)c(Nc3ccc(F)cc3)cc21 | cell-free assay | – | – | – | 0.5 µM | remaining signal | 101% |
| Cc1cc(NC(=O)c2cccc(S(F)(F)(F)(F)F)c2)cc(-n2ccn3nc(-c4cccnc4)cc23)c1 | cell-free assay | – | competition with immobilised ligand | – | 1 µM | remaining binding | 100% |
| O=C1Nc2ccc(Cl)cc2C1=Cc1cc(Cl)c(O)c(Cl)c1 | cell-free assay | – | – | – | 0.5 µM | remaining signal | 91.6% |
| Cn1c2c(c3ccc(Cl)c(Cl)c31)C(C#N)C(C)(C)NC2=O (centres unmarked) | thermal stability | – | DSF | – | 10 µM | ΔTm | -0.1 °C |
| CS(=O)(=O)CCNCc1ccc(-c2ccc3ncnc(Nc4ccc(OCc5cccc(F)c5)c(Cl)c4)c3c2)o1 | cell-free assay | – | – | – | 0.5 µM | remaining signal | 105% |
| Cn1c2c(c3ccc(Cl)c(Cl)c31)C(C#N)C1(CCOCC1)NC2=O (centres unmarked) | thermal stability | – | DSF | – | 10 µM | ΔTm | -0.5 °C |
| N#CC1(c2ccccn2)CCN(Cc2cc(C(=O)N3CCCC3)c(=O)n3ccccc23)CC1 | cell-free assay | – | competition with immobilised ligand | – | 1 µM | remaining binding | 100% |
| O=C(Nc1cnn(-c2csc(C(=O)NC3COC3)c2)c1)Nc1ccccc1Cl | enzyme activity | inhibitor | – | – | 5 µM | remaining activity | 92.6% |
| CC1(C)NC(=O)c2[nH]c3c(Cl)c(Cl)ccc3c2C1C#N (centres unmarked) | thermal stability | – | DSF | – | 10 µM | ΔTm | -0.1 °C |
| Cc1nc(Cc2cccc(C(F)(F)F)c2)sc1-c1ccc(C(N)=O)nc1 | cell-free assay | – | competition with immobilised ligand | – | 1 µM | remaining binding | 100% |
| FC(F)(F)Oc1cccc(-c2cnc3ccc(-c4ccncc4)nn23)c1 | enzyme activity | inhibitor | radiometric | – | 5 µM | activity vs control | 104% |
